Data: ChEMBL document CHEMBL4342473, “Lead Optimization of Benzoxazolone Carboxamides as Orally Bioavailable and CNS Penetrant Acid Ceramidase Inhibitors” (J Med Chem, 2020)
Activity calls are given as the source filed them. No cut-off for these calls is given here.

Columns and labels:
[1] = molecular target: T1, Acid ceramidase (Homo sapiens) (UniProt Q13510); experiment: Inhibition of acid ceramidase in human SH-SY5Y cells assessed as change in intracellular accumulation of HexCer (d18:1/16:0) at 10 uM measured up to 6 hrs by LC/MS analysis; type: cell-based
T1 sequence (whole entry): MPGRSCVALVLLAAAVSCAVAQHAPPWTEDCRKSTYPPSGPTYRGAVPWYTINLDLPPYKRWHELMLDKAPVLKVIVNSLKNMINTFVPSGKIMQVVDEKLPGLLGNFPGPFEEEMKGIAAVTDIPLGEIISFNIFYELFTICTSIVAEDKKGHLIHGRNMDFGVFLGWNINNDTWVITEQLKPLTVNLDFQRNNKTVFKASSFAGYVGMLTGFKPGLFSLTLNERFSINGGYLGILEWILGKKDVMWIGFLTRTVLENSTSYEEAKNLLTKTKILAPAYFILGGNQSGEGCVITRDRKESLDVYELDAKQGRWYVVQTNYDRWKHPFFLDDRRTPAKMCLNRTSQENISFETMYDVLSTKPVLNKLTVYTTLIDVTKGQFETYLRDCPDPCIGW
Summary of the method: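 Human neuroblastoma SH-SY5Y cells incubated with compound at 10 μM for 30 min, 1 h, 3 h and 6 h; AC activity by LC/MS-based activity assay; Cer (d18:0/16:0), Cer (d18:1/16:0), sphingosine, SM (d18:1/16:0) and HexCer (d18:1/16:0) quantified by LC/MS.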

[2] = Unbound drug level in brain of twitcher mouse model of Krabbe's disease at 90 mg/kg,ip administered once daily for 20 days measured 1 hr post-last dose; type: ADME, organism-based; conditions: in vivo
Summary of the method: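 Twitcher mice dosed i.p. once daily for 20 days, sacrificed 1 h after last dose (day 20); drug measured in plasma and brain; unbound levels from unbound fractions (mean of two technical replicates); N = 3 males + 3 females per group.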

With `CC(C)CNC(=O)n1c(=O)oc2cc(C3CCN(C)CC3)ccc21` the inhibition [1] was “inactive” and the “Drug uptake(free)” value [2] was 2.15 µM.
